Drawing on ChEMBL document CHEMBL1123355, “Activity of N-methyl-alpha- and -beta-funaltrexamine at opioid receptors” (1986), this text covers IC50 ratio for one molecule.

This assay is filed under the species Cavia porcellus. The assay can be described thus: Beta-Funaltrexamine antagonism of morphine agonism in the presence of compound was determined in Guinea pig ileum at concentration of 20 nM. Type of assay: functional. An outline of the steps:
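Guinea pig ileum protection assay. The protector was added to the tissue 10 min before 20 nM β-FNA, which was applied for 30 min. The tissue was then washed 30 times with intermittent chasing by 500 nM naloxone. The result is the morphine IC50 in treated tissue divided by the morphine IC50 in control tissue of the same preparation, given with SE and n.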

On to `O=C1CC[C@@]2(O)[C@H]3Cc4ccc(O)c5c4[C@@]2(CCN3CC2CC2)[C@H]1O5` [NALTREXONE], for which the IC50 ratio amounted to 2.1.
